Reference: ChEMBL document CHEMBL5247575 (J Med Chem, 2018)

Each compound was assayed on Acinetobacter baumannii (assay: Synergistic antibacterial activity against Acinetobacter baumannii PR363 producing OXA-23 assessed as cefepime MIC at 8 ug/ml by broth microdilution method). Settings: dose 8 µg/ml.
Format: functional

| SMILES | MIC |
| --- | --- |
| O=C(NNC(=O)[C@@H]1CC[C@@H]2CN1C(=O)N2OS(=O)(=O)O)[C@@H]1CCNC1 | 8 µg/mL |

The compounds below were run on Klebsiella pneumoniae (assay: Synergistic antibacterial activity against Klebsiella pneumoniae 901/1860 producing KPC-3 assessed as cefepime MIC at 8 ug/ml by broth microdilution method). Settings: dose 8 µg/ml.
Format: functional

| SMILES | MIC |
| --- | --- |
| O=C(NNC(=O)[C@@H]1CC[C@@H]2CN1C(=O)N2OS(=O)(=O)O)[C@@H]1CCNC1 | ≤ 0.12 µg/mL |

The compounds below were run on Bacteria (assay: Inhibition of bacteria PDC-3 assessed as half life using nitrocefin as substrate). Settings: not given.

| SMILES | T1/2 |
| --- | --- |
| O=C(NNC(=O)[C@@H]1CC[C@@H]2CN1C(=O)N2OS(=O)(=O)O)[C@@H]1CCNC1 | 2.9 min |

These compounds were tested on Klebsiella pneumoniae (assay: Synergistic antibacterial activity against Klebsiella pneumoniae 1354/2241 producing KPC-3 assessed as cefepime MIC at 8 ug/ml by broth microdilution method). Settings: dose 8 µg/ml.
Format: functional
Procedure, shortened: (§1)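 Broth microdilution per CLSI guidelines, using custom frozen panels. […] Each partner drug was also tested alone. MICs were run in triplicate and the modal value is reported.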

| SMILES | MIC |
| --- | --- |
| O=C(NNC(=O)[C@@H]1CC[C@@H]2CN1C(=O)N2OS(=O)(=O)O)[C@@H]1CCNC1 | ≤ 0.12 µg/mL |

What follows are compounds tested on Acinetobacter baumannii (assay: Synergistic antibacterial activity against Acinetobacter baumannii PR408 producing OXA-24/40 assessed as meropenem MIC at 4 ug/ml by broth microdilution method). Settings: dose 4 µg/ml.
Format: functional

| SMILES | MIC |
| --- | --- |
| O=C(NNC(=O)[C@@H]1CC[C@@H]2CN1C(=O)N2OS(=O)(=O)O)[C@@H]1CCNC1 | > 16 µg/mL |

What follows are compounds tested on Klebsiella pneumoniae (assay: Synergistic antibacterial activity against Klebsiella pneumoniae 935/1884 producing KPC-3 assessed as cefepime MIC at 4 ug/ml by broth microdilution method). Settings: dose 4 µg/ml.
Format: functional

| SMILES | MIC |
| --- | --- |
| O=C(NNC(=O)[C@@H]1CC[C@@H]2CN1C(=O)N2OS(=O)(=O)O)[C@@H]1CCNC1 | ≤ 0.12 µg/mL |

What follows are compounds tested on Acinetobacter baumannii (assay: Synergistic antibacterial activity against ADC deleted Acinetobacter baumannii assessed as meropenem MIC at 8 ug/ml by broth microdilution method). Settings: dose 8 µg/ml.
Format: functional

| SMILES | MIC |
| --- | --- |
| O=C(NNC(=O)[C@@H]1CC[C@@H]2CN1C(=O)N2OS(=O)(=O)O)[C@@H]1CCNC1 | ≤ 0.12 µg/mL |

These compounds were tested on Acinetobacter baumannii (assay: Synergistic antibacterial activity against Acinetobacter baumannii PR359 producing OXA-23 assessed as meropenem MIC at 8 ug/ml by broth microdilution method). Settings: dose 8 µg/ml.
Format: functional
Procedure, shortened: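 Broth microdilution per CLSI guidelines in frozen panels. Test compound held at fixed 8 mg/L while the partner β-lactam concentration was increased. Run in triplicate; modal MIC reported.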

| SMILES | MIC |
| --- | --- |
| O=C(NNC(=O)[C@@H]1CC[C@@H]2CN1C(=O)N2OS(=O)(=O)O)[C@@H]1CCNC1 | > 16 µg/mL |

Each compound was assayed on Klebsiella pneumoniae (assay: Synergistic antibacterial activity against Klebsiella pneumoniae 1084/1957 producing KPC-3 assessed as meropenem MIC at 8 ug/ml by broth microdilution method). Settings: dose 8 µg/ml.
Format: functional
Procedure, shortened: as §1

| SMILES | MIC |
| --- | --- |
| O=C(NNC(=O)[C@@H]1CC[C@@H]2CN1C(=O)N2OS(=O)(=O)O)[C@@H]1CCNC1 | ≤ 0.12 µg/mL |

The compounds below were run on Klebsiella pneumoniae (assay: Synergistic antibacterial activity against Klebsiella pneumoniae 972/1910 producing KPC-3 assessed as meropenem MIC at 4 ug/ml by broth microdilution method). Settings: dose 4 µg/ml.
Format: functional

| SMILES | MIC |
| --- | --- |
| O=C(NNC(=O)[C@@H]1CC[C@@H]2CN1C(=O)N2OS(=O)(=O)O)[C@@H]1CCNC1 | ≤ 0.12 µg/mL |

What follows are compounds tested on Escherichia coli (assay: Synergistic antibacterial activity against Escherichia coli DH10B assessed as meropenem MIC at 8 ug/ml by broth microdilution method). Settings: dose 8 µg/ml.
Format: functional

| SMILES | MIC |
| --- | --- |
| O=C(NNC(=O)[C@@H]1CC[C@@H]2CN1C(=O)N2OS(=O)(=O)O)[C@@H]1CCNC1 | ≤ 0.12 µg/mL |

The compounds below were run on Escherichia coli (assay: Synergistic antibacterial activity against Escherichia coli DH10B transfected with pBR322-catI-KPC-2 assessed as meropenem MIC at 4 ug/ml by broth microdilution method). Settings: dose 4 µg/ml.
Format: functional
Procedure, shortened: as §1

| SMILES | MIC |
| --- | --- |
| O=C(NNC(=O)[C@@H]1CC[C@@H]2CN1C(=O)N2OS(=O)(=O)O)[C@@H]1CCNC1 | ≤ 0.12 µg/mL |

The compounds below were run on Klebsiella pneumoniae (assay: Antibacterial activity against Klebsiella pneumoniae jefferson 1775 producing OXA-48 by broth microdilution method). Settings: not given.
Format: functional

| SMILES | MIC |
| --- | --- |
| O=C(NNC(=O)[C@@H]1CC[C@@H]2CN1C(=O)N2OS(=O)(=O)O)[C@@H]1CCNC1 | > 16 µg/mL |

What follows are compounds tested on Escherichia coli (assay: Synergistic antibacterial activity against Escherichia coli DH10B transfected with pBC SK (-) PDC-3 assessed as cefepime MIC at 8 ug/ml by broth microdilution method). Settings: dose 8 µg/ml.
Format: functional
Procedure, shortened: as §1

| SMILES | MIC |
| --- | --- |
| O=C(NNC(=O)[C@@H]1CC[C@@H]2CN1C(=O)N2OS(=O)(=O)O)[C@@H]1CCNC1 | ≤ 0.12 µg/mL |

Each compound was assayed on Klebsiella pneumoniae (assay: Synergistic antibacterial activity against Klebsiella pneumoniae jefferson 1773 producing OXA-181 assessed as cefepime MIC at 4 ug/ml by broth microdilution method). Settings: dose 4 µg/ml.
Format: functional

| SMILES | MIC |
| --- | --- |
| O=C(NNC(=O)[C@@H]1CC[C@@H]2CN1C(=O)N2OS(=O)(=O)O)[C@@H]1CCNC1 | ≤ 0.12 µg/mL |

The compounds below were run on Acinetobacter baumannii (assay: Synergistic antibacterial activity against Acinetobacter baumannii PR363 producing OXA-23 assessed as meropenem MIC at 4 ug/ml by broth microdilution method). Settings: dose 4 µg/ml.
Format: functional

| SMILES | MIC |
| --- | --- |
| O=C(NNC(=O)[C@@H]1CC[C@@H]2CN1C(=O)N2OS(=O)(=O)O)[C@@H]1CCNC1 | > 16 µg/mL |

These compounds were tested on Klebsiella pneumoniae (assay: Synergistic antibacterial activity against Klebsiella pneumoniae NY BS producing OXA-232 assessed as cefepime MIC at 4 ug/ml by broth microdilution method). Settings: dose 4 µg/ml.
Format: functional

| SMILES | MIC |
| --- | --- |
| O=C(NNC(=O)[C@@H]1CC[C@@H]2CN1C(=O)N2OS(=O)(=O)O)[C@@H]1CCNC1 | ≤ 0.12 µg/mL |

Each compound was assayed on Escherichia coli (assay: Synergistic antibacterial activity against Escherichia coli DH10B transfected with pBC SK (-) KPC-3 assessed as cefepime MIC at 4 ug/ml by broth microdilution method). Settings: dose 4 µg/ml.
Format: functional

| SMILES | MIC |
| --- | --- |
| O=C(NNC(=O)[C@@H]1CC[C@@H]2CN1C(=O)N2OS(=O)(=O)O)[C@@H]1CCNC1 | ≤ 0.12 µg/mL |

What follows are compounds tested on Klebsiella pneumoniae (assay: Synergistic antibacterial activity against Klebsiella pneumoniae 776/1742 producing KPC-2 assessed as cefepime MIC at 4 ug/ml by broth microdilution method). Settings: dose 4 µg/ml.
Format: functional

| SMILES | MIC |
| --- | --- |
| O=C(NNC(=O)[C@@H]1CC[C@@H]2CN1C(=O)N2OS(=O)(=O)O)[C@@H]1CCNC1 | ≤ 0.12 µg/mL |
